Data on 31 molecules can be found in ChEMBL document CHEMBL3271969, “2-pyridylimidazoles as inhibitors of xanthine oxidase” (J Med Chem, 1977).

The term inhibition denotes the share of the control response that was lost under treatment. Low readings indicate a weak effect, high ones a strong effect. Broadly, the pKa is the pH at which an ionisable group is half protonated.

In data set [1] the target is T1, Xanthine dehydrogenase/oxidase (Bos taurus, UniProt P80457). As to the kind of experiment: Inhibition of bovine xanthine oxidase at 2 X 10^-5 M. The following applies: cattle; for inhibition (INH): 20 µM. The method in brief: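 Bovine xanthine oxidase, diluted 1:300 to give ΔOD292 of 0.09–0.12 per min, starts the reaction in 0.05 M phosphate buffer pH 7.5 with hypoxanthine at 3×10^-5 M plus inhibitor.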

A short description of data set [2]: Association constant, apparent pKa of the compound. Format: physicochemical.
Data set [3] in a line: Dissociation constant, apparent pKa of the compound. It counts as physicochemical.
Data set [4] addresses T1, Xanthine dehydrogenase/oxidase. As to the kind of experiment: Inhibition of bovine xanthine oxidase. The following applies: read-out: I50.

T1 sequence (P80457 whole entry): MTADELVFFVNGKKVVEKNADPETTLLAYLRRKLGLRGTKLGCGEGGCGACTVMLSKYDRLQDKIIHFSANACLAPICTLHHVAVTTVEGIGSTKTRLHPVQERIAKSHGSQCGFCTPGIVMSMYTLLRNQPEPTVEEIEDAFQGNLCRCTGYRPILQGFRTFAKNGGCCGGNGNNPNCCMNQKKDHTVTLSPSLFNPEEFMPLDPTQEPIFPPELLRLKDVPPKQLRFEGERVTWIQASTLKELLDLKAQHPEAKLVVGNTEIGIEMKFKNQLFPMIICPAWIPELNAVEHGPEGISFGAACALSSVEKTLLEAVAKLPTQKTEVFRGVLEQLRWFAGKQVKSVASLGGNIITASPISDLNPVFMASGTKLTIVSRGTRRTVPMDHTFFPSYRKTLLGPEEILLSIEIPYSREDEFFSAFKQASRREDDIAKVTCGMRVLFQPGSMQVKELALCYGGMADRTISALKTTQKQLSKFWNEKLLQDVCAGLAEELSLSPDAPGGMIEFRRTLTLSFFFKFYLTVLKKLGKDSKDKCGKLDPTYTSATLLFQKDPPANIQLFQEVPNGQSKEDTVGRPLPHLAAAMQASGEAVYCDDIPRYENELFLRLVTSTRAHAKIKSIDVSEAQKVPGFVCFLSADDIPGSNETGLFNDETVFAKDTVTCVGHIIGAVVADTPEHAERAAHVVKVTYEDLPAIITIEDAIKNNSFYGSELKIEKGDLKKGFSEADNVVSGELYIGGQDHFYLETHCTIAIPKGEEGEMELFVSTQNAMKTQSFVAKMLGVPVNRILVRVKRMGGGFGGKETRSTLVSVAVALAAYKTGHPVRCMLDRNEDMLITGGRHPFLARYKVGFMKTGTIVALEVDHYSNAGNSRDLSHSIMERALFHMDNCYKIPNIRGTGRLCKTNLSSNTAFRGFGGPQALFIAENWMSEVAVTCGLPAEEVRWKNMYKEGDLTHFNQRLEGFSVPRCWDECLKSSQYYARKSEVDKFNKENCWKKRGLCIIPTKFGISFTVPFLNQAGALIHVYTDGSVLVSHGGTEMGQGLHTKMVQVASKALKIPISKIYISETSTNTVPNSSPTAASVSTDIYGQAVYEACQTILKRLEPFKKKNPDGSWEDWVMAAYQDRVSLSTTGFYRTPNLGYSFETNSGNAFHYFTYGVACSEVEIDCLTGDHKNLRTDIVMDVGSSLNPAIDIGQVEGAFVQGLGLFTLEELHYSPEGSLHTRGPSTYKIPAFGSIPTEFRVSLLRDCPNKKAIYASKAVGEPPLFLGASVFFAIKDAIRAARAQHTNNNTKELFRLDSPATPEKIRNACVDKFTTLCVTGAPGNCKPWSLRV

`NC(=O)c1nc(-c2cccnc2)[nH]c1C(N)=O`: the “inhibition (INH)” value in data set [1] is listed as “Not Active”. Molecule `c1cncc(-c2nc3cnccc3[nH]2)c1` yielded an inhibition at 20 µM in data set [1] of 23%.

On to `COC(=O)c1nc(-c2ccncc2)[nH]c1C(=O)OC`, for which the “inhibition (INH)” value in data set [1] is “Not Active”. Also, the pKa is 3.98 in data set [2] and 7.15 in data set [3]. Turning to `Clc1ccc2[nH]c(-c3ccncc3)nc2c1`, the pKa is 3.5 in data set [2] and 10 in data set [3].

`FC(F)(F)c1cnc(-c2ccncc2)[nH]1`: the IC50 in data set [4] was determined as 2 µM. Besides, the pKa in data set [2] was 3.76; in data set [3] it was 9.73. As to `c1cncc(-c2nc3cccnc3[nH]2)c1`, in data set [1], the “inhibition (INH)” value was “Not Active”. As for `O=[N+]([O-])c1cnc(-c2ccncc2)[nH]1`, the IC50 in data set [4] was determined as 0.35 µM. Regarding `FC(F)(F)c1cnc(-c2cccnc2)[nH]1`, the IC50 in data set [4] amounted to 40 µM. The values for the pKa in data set [2] and in data set [3] were 3.5 and 10.2, respectively. For the molecule `O=[N+]([O-])c1c[nH]cn1`, the “inhibition (INH)” value in data set [1] is on record as “Not Active”. Also, the pKa in data set [3] amounted to 9. The molecule `Clc1nc(-c2cccnc2)[nH]c1Cl` gave an inhibition at 20 µM in data set [1] of 29%.

Regarding `c1cc(-c2nc3cnccc3[nH]2)ccn1`, the IC50 in data set [4] is 13 µM. Turning to `N#Cc1nc(-c2ccncc2)[nH]c1C#N`, in data set [4], the IC50 is 0.02 µM. `COC(=O)c1cnc(-c2ccncc2)[nH]1` gave an inhibition at 20 µM in data set [1] of 10%.

Take `c1cncc(-c2ncc[nH]2)c1`: in data set [1], the “inhibition (INH)” value is “Not Active”.

With `O=C(O)c1nc(-c2ccncc2)[nH]c1C(=O)O`, the IC50 in data set [4] was found to be 5.8 µM.

Consider `COC(=O)c1nc(-c2cccnc2)[nH]c1C(=O)OC`, for which the “inhibition (INH)” value in data set [1] is given as “Not Active”. `NC(=O)c1nc(-c2ccncc2)[nH]c1C(N)=O` displayed an inhibition at 20 µM in data set [1] of 14%.

On to `c1cc(-c2ncc[nH]2)ccn1`, for which the “inhibition (INH)” value in data set [1] is listed as “Not Active”. As to `Cc1cnc(-c2cccnc2)[nH]1`, in data set [1], the “inhibition (INH)” value is listed as “Not Active”. On to `O=C(O)c1nc(-c2cccnc2)[nH]c1C(=O)O`, for which the IC50 in data set [4] worked out at 1 µM.

`Clc1ccc2nc(-c3cccnc3)[nH]c2c1`: the “inhibition (INH)” value in data set [1] is listed as “Not Active”. As for `Brc1nc(-c2cccnc2)[nH]c1Br`, the IC50 in data set [4] turned out to be 20 µM. As for `N#Cc1nc(-c2ccncc2)[nH]c1C(N)=O`, the IC50 in data set [4] is 0.5 µM. Consider `c1ccc2[nH]c(-c3ccncc3)nc2c1`, for which the “inhibition (INH)” value in data set [1] is “Not Active”. In addition, the values for the pKa in data set [2] and in data set [3] were 3.85 and 10.9, respectively. Consider `Cc1cnc(-c2ccncc2)[nH]1`, for which the “inhibition (INH)” value in data set [1] is on record as “Not Active”.

In the case of `N#Cc1cnc(-c2ccncc2)[nH]1`, the IC50 in data set [4] was 5.6 µM.

Regarding `N#Cc1nc(-c2cccnc2)[nH]c1C#N`, the IC50 in data set [4] worked out at 35 µM. `Clc1cc2nc(-c3ccncc3)[nH]c2cc1Cl`: the IC50 in data set [4] turned out to be 15 µM. The pKa in data set [2] worked out at 3; in data set [3], 9.33. For the molecule `O=C(O)c1cnc(-c2ccncc2)[nH]1`, the inhibition at 20 µM in data set [1] was 34%. On to `c1cnc2[nH]c(-c3ccncc3)nc2c1`, for which, in data set [1], the “inhibition (INH)” value is recorded as “Not Active”. As to `O=[N+]([O-])c1cnc(-c2cccnc2)[nH]1`, in data set [4], the IC50 is 1.3 µM.
